Activity calls are given as the source filed them. The rule behind the calls is not given here.
How the values were obtained:
Chikungunya virus [1] = test: Antiviral activity against Chikungunya virus LR2006_OPY1 infected in african green monkey Vero cells assessed as reduction in virus-induced cytopathogenicity after 3 days by cell titer-blue fluorescent assay; format: functional, cell-based; settings: 72 h
[2] = Cytotoxicity against african green monkey Vero cells assessed as reduction in cell viability after 72 hrs by cell titer-blue fluorescent assay; format: cell-based; settings: chlorocebus sabaeus
Procedure, shortened: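 Uninfected Vero (CCL-81) cells were seeded at 1 × 10^5 cells/mL, grown for 24 h at 37°C with 5% CO2, then exposed to compound at 4 to 4000 µg/mL for 72 h. CellTiter-Blue was added for 2 h in the dark, and fluorescence was read at 560/590 nm. Viability is given as % of control, from at least three repeats.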

Chikungunya virus [3] = test: Antiviral activity against Chikungunya virus LR2006_OPY1 infected in african green monkey Vero cells assessed as reduction in virus-induced cytopathogenicity at 100 ug/mL after 3 days by cell titer-blue fluorescent assay; format: functional, cell-based

Compound | IC50 (Chikungunya virus [1]) [µM] | CC50 at 72 h [2] [µM] | inhibition (Chikungunya virus [3])
O=C1NC(=S)S/C1=C\c1ccc2ccccc2c1 | 3.6 | > 100 | –
CN(C)c1ccc(/C=C2\SC(=S)NC2=O)cc1 | – | > 100 | inactive
N=C1NC(=O)/C(=C/c2ccc(O)cc2)S1 [MIRIN] | – | > 100 | inactive
O=C1NC(=S)S/C1=C\c1ccc(O)cc1 | – | > 100 | inactive
COc1ccc(/C=C2\SC(=S)NC2=O)cc1 | – | > 100 | inactive
O=C1NC(=S)S/C1=C\c1ccc(Cl)cc1 | – | > 100 | inactive
O=C1NC(=S)S/C1=C\c1ccccc1[N+](=O)[O-] | – | > 100 | inactive
O=C1NC(=S)S/C1=C\c1cccs1 | – | > 100 | inactive
NC1=NC(=O)/C(=C/c2ccccc2[N+](=O)[O-])S1 | 40.1 | > 100 | –

Source: ChEMBL document CHEMBL3352512, “Thiazolidone derivatives as inhibitors of chikungunya virus” (Eur J Med Chem, 2015)
